Experimental data pooled from the literature.
Protocols differ between the studies behind these lines.
Target: Interleukin-1 receptor-associated kinase 3 (IRAK3, Homo sapiens, UniProt Q9Y616)
Residues used in one study (Q9Y616 1-596): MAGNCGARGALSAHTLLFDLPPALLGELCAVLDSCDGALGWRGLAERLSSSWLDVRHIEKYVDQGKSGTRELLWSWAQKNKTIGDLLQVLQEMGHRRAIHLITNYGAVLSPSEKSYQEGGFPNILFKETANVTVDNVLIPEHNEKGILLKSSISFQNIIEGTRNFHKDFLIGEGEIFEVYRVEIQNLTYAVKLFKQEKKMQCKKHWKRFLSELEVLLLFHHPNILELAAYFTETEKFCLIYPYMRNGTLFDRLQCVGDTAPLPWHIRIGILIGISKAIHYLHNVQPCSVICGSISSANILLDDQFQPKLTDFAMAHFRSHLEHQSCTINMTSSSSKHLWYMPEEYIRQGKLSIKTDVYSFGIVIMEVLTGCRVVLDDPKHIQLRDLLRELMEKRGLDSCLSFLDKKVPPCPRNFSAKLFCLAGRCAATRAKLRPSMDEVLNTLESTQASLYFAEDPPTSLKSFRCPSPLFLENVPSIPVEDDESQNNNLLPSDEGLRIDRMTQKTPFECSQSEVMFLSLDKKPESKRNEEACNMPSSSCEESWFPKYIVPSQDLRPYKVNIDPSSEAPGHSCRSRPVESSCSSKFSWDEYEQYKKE

| Compound | assay | setting | remaining binding |
| --- | --- | --- | --- |
| C[C@H](NC(=O)c1cnc2n1[C@](C)(Cc1ccc(C#N)cc1)C(=O)N2c1cc(Cl)c(F)c(Cl)c1)C(=O)NC1(c2ccccn2)CC1 | cell-free assay, competition with immobilised ligand | 1 µM | 100% |
| C[C@@H](c1ccc(-n2cnc3c(N)ncnc32)cc1)N1CCc2nn(C)c(Cc3ccccc3)c2C1=O | binding, competition with immobilised ligand | 0.1 µM | 79% |
| C=CC(=O)N1CCC(C(=O)NCC(=O)N2CCN(c3nc(-c4cnc(N)nc4C(F)F)nc(N4CCOCC4)n3)CC2)CC1 | binding, competition with immobilised ligand | 1 µM | 89% |
| Cc1cnn2ncc(-c3ccnc(N(C)C)n3)c2c1 | binding | 1 µM | 70% |
| CCN1CCN(Cc2ccc(C(=O)Nc3ccc(C)c(Oc4ccc5c(c4)CC(=O)N5)c3)cc2C(F)(F)F)CC1 | binding, competition with immobilised ligand | 1 µM | 100% |
| C[C@H]1CCN(c2nccc(-c3cnn4ncccc34)n2)C1 | binding | 1 µM | 52% |
| O=C(NCCCN1CCOCC1)c1ccc(Nc2ncc(Cl)c(-c3ccc(Cl)s3)n2)cc1 | binding, competition with immobilised ligand | 1 µM | 13% |
| N#Cc1ccc(Nc2ccc3[nH]c(=O)[nH]c3c2)c(Cl)c1 | cell-free assay, competition with immobilised ligand | 1 µM | 94% |
| CC1CCCN1c1nccc(-c2cnn3ncccc23)n1 (stereo not drawn) | binding | 1 µM | 72% |
| COc1cnc(Nc2cccc(S(N)(=O)=O)c2)nc1N1CCN(c2ccccc2)CC1 | binding, competition with immobilised ligand | 1 µM | 100% |
| CCCCN(CCCC)C(=O)CN1C[C@H](c2cc(OC)c3c(c2)OCO3)[C@@H](C(=O)O)[C@@H]1CC(C)(C)CCC | cell-free assay, competition with immobilised ligand | 1 µM | 100% |
| O=C(c1ccc(Nc2nccc(-c3cc4ccccc4s3)n2)cc1)N1CCC(N2CCCC2)CC1 | binding, competition with immobilised ligand | 1 µM | 14% |
| F[C@@H]1CCN(c2nccc(-c3cnn4ncccc34)n2)C1 | binding | 1 µM | 100% |
| O=C(Nc1c[nH]nc1C(=O)NC1CCNCC1)c1cc(F)cc(F)c1 | binding, competition with immobilised ligand | 1 µM | 100% |
| CCOCCn1cc(C(=O)Nc2ccc(-n3nc(-c4cccnc4)cc3C(F)(F)F)cn2)ccc1=O | cell-free assay, competition with immobilised ligand | 1 µM | 100% |
| N[C@@H]1CCN(c2nccc(-c3cnn4ncccc34)n2)C1 | binding | 1 µM | 100% |
| CN(C(=O)c1ccccc1)c1cc(N(C)c2ccc3c(c2)CCc2ccc(C(=O)NCCN4CCOCC4)cc2C3=O)ccc1F | cell-free assay, competition with immobilised ligand | 1 µM | 91% |
| COc1cnc(Nc2cccc(S(N)(=O)=O)c2)nc1N1CCN(c2ccccc2)C(=O)C1 | binding, competition with immobilised ligand | 1 µM | 100% |
| CS(=O)(=O)N1CCCC(NC(=O)[C@H](CCC2CCCCC2)NC(=O)c2ccc(CNc3ncnc4c3nnn4-c3ccccc3)cc2)C1 (stereo partly drawn) | cell-free assay, competition with immobilised ligand | 0.1 µM | 100% |
| c1cnn2ncc(-c3ccnc(N4CCC45COC5)n3)c2c1 | binding | 1 µM | 36% |
| O=C(c1ccc(Nc2ncc(Cl)c(-c3cc4ccccc4s3)n2)cc1)N1CCC(N2CCCC2)CC1 | binding, competition with immobilised ligand | 1 µM | 6% |
